Screens deposited in PubChem BioAssay by several laboratories.
H9c2 TAG inh: inhibitors of triacylglycerol accumulation | H9c2 cells, Nile Red lipid (TAG) fluorescence; cells loaded with 200 µM oleic acid | inhibition, % at 12.5 µM | 230,000 tested, 0.66% active | AID 651582;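 active = pattern-corrected inhibition of lipid staining of at least 50% with the nuclear-stain viability signal not falling by more than 50%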;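 note: 0% = DMSO wells and 100% = triacsin C control wells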
LANA-H2B inh: blocks KSHV LANA binding to histone H2A/H2B; Q9QR71; cell-free LANA-H2A/H2B peptide, fluorescence polarization; inhibition, % (test concentration not listed); 320,000 tested, 0.6% active; AID 2629; in the data active = inhibition mostly above about 10%, no sharp cut-off; inactive = mostly below about 6.7%
GSK3 alpha inh: blocks human GSK-3 alpha kinase; P49840; ADP-Glo luminescence, 60 min; inhibition, % at 10 µM; 320,000 tested, 0.1% active; AID 2650;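 active = more than half of replicates show inhibition above 20%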;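 note: GST-tagged GSK-3 alpha with peptide substrate and 25 µM ATP; 0% = DMSO neutral wells and 100% = GW8510 positive control wells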
GSK3beta inhib: blocks human GSK3beta kinase activity. AID 2097. GST-GSK3beta kinase, ADP-Glo luminescence, 60 min; hits give low values. activity score (negative = inhibition), % at 10 µM. 300,000 tested, 0.038% active. P49841;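 active = more than half of replicate wells score below -50%, meaning over 50% inhibition versus plate controls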;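 note: 0% = median DMSO wells and -100% = median GW8510 positive control wells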
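Test system – GST-tagged human GSK3beta kinase, cell-free · Incubation – 60 min enzyme reaction, room temperature · Signal – ADP-Glo luminescence · Also added – peptide substrate and ATP at 25 µM · Controls – DMSO neutral wells and GW8510 at 20 µM as positive · Buffer or medium – Tris/MgCl2 kinase buffer · Measure – Luminescence-derived activity versus plate DMSO and GW8510 wells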
Lipid droplet: modulators of hepatic lipid droplet formation | AML12 mouse hepatocytes, oleate lipid droplets, BODIPY imaging | 240,000 tested, 0.4% active | inhibition, % at 6.5 µM;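 active = lipid droplet intensity inhibited by at least 50%, with more than 500 cells counted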
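System: AML12 hepatocytes (mouse). Probe or stimulus: oleic acid at 100 µM to induce lipid droplet formation. Times: overnight treatment with compound plus oleate. Detection: Image-based BODIPY and DAPI two-channel analysis. Evaluation: percent inhibition of filter-corrected integrated lipid droplet intensity per well.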
STK33 inh: inhibitors of human STK33 kinase | Q9BYT3 | purified STK33, MBP phosphorylation, ADP-Glo luminescence | inhibition, % at 10 µM | 320,000 tested, 0.073% active;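 active = inhibition at or above 25%, using the most active replicate where run in duplicate; inactive = inhibition below 25%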
H9c2 TAG conf: triacylglycerol accumulation inhibition, confirmation. shares compounds with H9c2 TAG inh. H9c2 lipid accumulation, Nile Red fluorescence; cells loaded with 200 µM oleic acid. inhibition, % at 12.5 µM. 990 tested, 71% active. AID 651629;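 active = mean inhibition across replicates of 40% or more; inactive = mean inhibition below 40%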;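 note: plate controls were DMSO only wells for no effect and Triacsin C treated wells for full effect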
An asterisk follows results filed as active; ? = inconclusive; / = not tested or not shown. Sampled rows, rich in hits. Any-hit rate of the full collection: about 1.3%.

SMILES	H9c2 TAG inh	LANA-H2B inh	GSK3 alpha inh	GSK3beta inhib	Lipid droplet	STK33 inh	H9c2 TAG conf
COc1cc(C)c2sc3ccccc3c(=O)c2c1NCCN(C)C	70*	/	/	/	/	/	64*
COc1ccc(CN2C3CCCC2CC(NC(=O)/C=C/c2ccccc2)C3)cc1 (centres undefined)	8	0	0	2	15	-1	/
COc1ccc(C2/C=C\CN(S(=O)(=O)c3ccc(C)cc3)CC(=O)N2Cc2cccc(F)c2)cc1 (centres undefined)	21	/	/	/	/	/	/
COc1ccc2[nH]c(N=Nc3ccccc3C)c(O)c2c1	-3	0	-3	3	0	2	/
CCOCCC(=O)Nc1ccc2c(c1)c(=O)n(C)n2C/C=C/c1ccccc1	53*	/	/	/	/	/	49*
CCCC(=O)Nc1ccc2nc(SCC(=O)Nc3ccc(N4CCOCC4)c(Cl)c3)sc2c1	51*	-3	5	0	/	2	34
O=C(CCCC(=O)N(CC(=O)NC1CCCC1)c1ccc(F)c(Cl)c1)Nc1ccccn1	/	0	2	0	1	0	/
O=c1cc(-c2ccccc2)[nH]c2ccc(F)cc12	65*	3	1	3	?	-1	52*
